Hits are enriched below; roughly 2.3% of the tested compounds scored in any of these assays.
Rpn11 inh – Rpn11 (PSMD14) deubiquitinase inhibitors, primary screen, biochemical, fluorescence polarization, uHTS; human 26S proteasome, Ub4-pepOG fluorescence polarization; 20S core pre-blocked with epoxomicin; inhibition, % at 20 µM; 360,000 compounds, 0.59% hits; AID 588493, 2011;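 active = inhibition at 20 µM, scaled to each plate's controls, above about 33%, limit read from the data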
LMPTP block – LMPTP phosphatase inhibitors, primary screen, biochemical, fluorescence intensity, uHTS; Low molecular weight phosphotyrosine protein phosphatase (Homo sapiens), P24666; 360,000 compounds, 0.22% hits; inhibition, % at 20 µM; recombinant LMPTP-A, OMFP fluorogenic substrate; AID 651560, 2012;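 active = compounds that cut the enzyme signal by at least half of the control window in the single-dose screen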;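 also: plate controls were DMSO wells with enzyme plus substrate for no effect and substrate without enzyme for full effect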
Target sequence (P24666 whole entry, looked up): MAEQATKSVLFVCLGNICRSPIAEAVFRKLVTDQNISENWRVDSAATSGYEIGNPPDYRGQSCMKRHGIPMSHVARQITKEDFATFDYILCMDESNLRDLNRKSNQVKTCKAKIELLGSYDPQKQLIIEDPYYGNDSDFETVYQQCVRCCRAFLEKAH
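Assay system: LMPTP-A enzyme. Input: 0.625 nM LMPTP-A final. Probe or stimulus: 400 µM OMFP. Compound dosing: single 20 µM dose. Schedule: 50 min dark incubation at room temperature. Detection: fluorescence intensity of OMFP turnover product. Read-out: percent inhibition versus substrate-only and uninhibited controls. Benchmarks: no-enzyme low control, uninhibited high control.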
Scp1 inh – Scp-1 phosphatase inhibitors, primary screen, biochemical, colorimetric, uHTS. Recombinant Scp1, phosphopeptide, malachite green phosphate absorbance. inhibition, % at 20 µM. 340,000 compounds, 0.88% hits. AID 493091, 2011;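 active = inhibition above about 50% at 20 µM, limit read from the data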;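 also: plate controls were DMSO wells with enzyme for no effect and wells lacking enzyme for full effect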
Target sequence (Q9GZU7 76-261 limits assumed): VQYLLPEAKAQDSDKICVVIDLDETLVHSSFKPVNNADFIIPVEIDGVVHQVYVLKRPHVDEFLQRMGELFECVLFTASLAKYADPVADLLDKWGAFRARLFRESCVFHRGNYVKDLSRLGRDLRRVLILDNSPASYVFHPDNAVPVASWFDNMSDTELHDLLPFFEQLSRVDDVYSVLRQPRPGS
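assay system = SCP-1 phosphatase catalytic domain, residues 76-261 | buffer or medium = 50 mM Tris acetate pH 5.5, 0.005% Tween-20, 10 mM MgCl2 | incubation = enzyme reaction 45 min at room temperature, colour 5 min, stabilisation 30 min | signal = Phosphate-binding colour reagent, absorbance read at 630 nm | measure = % inhibition at 20 µM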
DNMT1 inh – human DNMT1 methyltransferase inhibitors, primary screen, biochemical, molecular beacon, fluorescence, HinP1I cleavage, uHTS; DNA (cytosine-5)-methyltransferase 1 (Homo sapiens), P26358; 360,000 compounds, 0.83% hits; inhibition (reported as % activation of signal), % at 10 µM; AID 588458, 2011; in the data active = inhibition above about 50%
SUMO1 PPI mod – modulators of SUMO1 protein-protein interactions, primary screen, biochemical, uHTS; 360,000 compounds, 0.33% hits; SUMO1 binding to a labelled peptide, TR-FRET, 1 h; inhibition, % at 20 µM; Small ubiquitin-related modifier 1 (Homo sapiens), P63165; in the data active = inhibition above about 37%
Target sequence (P63165 whole entry, looked up): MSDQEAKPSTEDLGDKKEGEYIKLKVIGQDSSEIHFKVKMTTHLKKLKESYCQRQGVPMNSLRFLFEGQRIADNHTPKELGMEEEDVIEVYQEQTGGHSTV
STEP block – STEP phosphatase inhibitors, primary screen, biochemical, fluorescence intensity, uHTS; inhibition, % at 20 µM; recombinant STEP, OMFP fluorogenic substrate; AID 588621, 2011; 360,000 compounds, 0.25% hits;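 active = inhibition at 20 µM, scaled per plate between control wells, above about 37%, limit read from the data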;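 also: 0% = DMSO with enzyme and substrate and 100% = substrate only without enzyme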
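Material: STEP (striatal-enriched tyrosine phosphatase) enzyme, cell-free | Medium: 50 mM Bis-Tris pH 6.0 with 2.5 mM DTT and 0.005% Tween 20 | Read-out: Percent inhibition scaled to no-enzyme and uninhibited-enzyme controls, plate-pattern corrected | Signal: Fluorescence read at 480 nm ex / 540 nm em | Times: 20 min reaction, room temperature, in the dark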
Rpn11 inh conf – Rpn11 (PSMD14) deubiquitinase inhibitors, confirmation, biochemical, fluorescence polarization, single concentration; 1,900 compounds, 29% hits; shares compounds with Rpn11 inh; inhibition, % at 20 µM; purified human 26S proteasome, Ub4-pepOG fluorescence polarization; proteasome pretreated with epoxomicin; AID 602318, 2012
MMP-2 inh – MMP-2 enzyme inhibition, confirmation, counter-screen for RPN11 inhibitor project, biochemical, fluorescence, single concentration. shares compounds with Rpn11 inh. recombinant MMP-2, FRET peptide cleavage fluorescence. inhibition, % at 20 µM. 1,900 compounds, 4% hits;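 also: human MMP-2 activated beforehand with APMA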
Thrombin inh – bovine thrombin protease inhibition, confirmation, counter-screen for Rpn11 inhibitor project, biochemical, fluorescence polarization, single concentration. shares compounds with Rpn11 inh. bovine thrombin cleavage of Ub4-pepOG. inhibition, % at 20 µM. 1,900 compounds, 13% hits;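 active = mean inhibition at least 40% at 20 µM, or signal 3 deviations below plate average, so some actives read negative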;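 also: plate controls were thrombin with DMSO for no effect and buffer wells lacking thrombin for full effect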
Numbers without * were called inactive; / = no result given; ! = not confirmed by another sample. Rule as the data show it, unless noted: active = inhibition above about 40%; inactive = the rest.

SMILES | Rpn11 inh | LMPTP block | Scp1 inh | DNMT1 inh | SUMO1 PPI mod | STEP block | Rpn11 inh conf | MMP-2 inh | Thrombin inh
COc1ccc(C(=O)OCn2nnc3ccccc3c2=O)cc1 | -6 | -1 | -11 | 4 | 0 | 1 | / | / | /
Cc1cc(-c2ccc(S(=O)(=O)N(C)c3ccc(C)c(C)c3)s2)on1 | 40* | 4 | -18 | -2 | -2 | 1 | 43* | 9 | 40*
COc1ccc(OCC(=O)Nc2cc(-c3nn4c(C)nnc4s3)ccc2C)cc1 | 51* | 2 | 4 | 18 | -2 | 4 | 19 | -20 | -4
O=C(O)/C=C/C(=O)Nc1cccc2cccnc12 | -3 | -2 | -4 | 4 | -6 | -2 | / | / | /
COc1cc(/C=C/c2ccc3cccc(O)c3n2)c(Br)cc1O | 39* | 2 | / | -8 | 1 | -3 | 12 | -21 | 1
CCc1nc2ccc(C(=O)NCCCN(C)C)cn2c1N(CC)CCOC | 10 | -2 | / | 1 | -2 | -2 | / | / | /
CN1CCc2nc(NC(=O)c3cccc(S(=O)(=O)N4CCc5ccccc54)c3)sc2C1 | 75* | 5 | 5 | -13 | -5 | 8 | 4 | 11 | -3
Cc1cccc(N=C2NC(=O)/C(=C/c3cccn3C)S2)c1C | / | 2 | -7 | -4 | -13 | -2 | / | / | /
CC(C)(C)OC(=O)[C@H](Cc1ccccc1)NC(=O)c1ncn2c1c(=O)[nH]c1ccc(Br)cc12 | 83* | 73* | / | 48 | -28 | 2 | -5 | -33 | -14
N#C/C(=C\c1ccc(Cl)cc1)C(=O)Nc1cccnc1 | 91* | 0 | -1 | -2 | -6 | -2 | -8 | -34 | -7
COc1cc(/C=C2\SC(=Nc3ccccc3OC)NC2=O)ccc1O | 74* | 1 | -6 | 0 | -14 | 0 | 47* | 14 | 51*
Cc1cc(C)n2nc(C(=O)Nc3cccc(S(=O)(=O)N(C)c4ccccc4)c3)nc2n1 | -8 | -1 | -5 | -3 | 5 | -3 | / | / | /
COc1ccc(C)cc1Nc1n[n+](-c2ccccc2)c(-c2ccc(N(C)C)cc2)s1 | 60* | 6 | 14 | 60* | -44 | -1 | 75* | 3 | 127*
CC(C)c1cc(N2CCN(C(=O)c3ccco3)CC2)n2c(nc3ccccc32)c1C#N | 4 | 2 | 6 | 3 | 4 | 1 | / | / | /
O=C(Nc1ccc(-n2cnnn2)cc1)c1cn2ccccc2n1 | 87* | 6 | 6 | 0 | 19 | 3 | 36 | -112 | -15
CC(C)(C)OC(=O)NCc1ccc(CNC(=O)c2nc[nH]c2C(=O)N2CCN(C(=O)OC(C)(C)C)CC2)cc1 | 2 | 0 | -4 | 2 | 1 | 0 | / | / | /
CN(C1CCCCC1)S(=O)(=O)c1ccc2c(c1)c(=O)c(C(=O)O)cn2C | 2 | 0 | / | 0 | 5 | -1 | / | / | /

Screens from PubChem.
